From PubChem BioAssay
PfGluPho inh: PfG6PD (Plasmodium falciparum) enzyme inhibition | PfGluPho enzyme, NADPH resazurin-diaphorase fluorescence | inhibition, % at 20 µM | actives 0.78% (n = 350,000) | AID 504690;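 active = inhibition reaching at least a set limit at 20 µM in the primary screen, cut at about 59% in these data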;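 note: 0% = DMSO wells with substrate and 100% = DMSO wells lacking glucose-6-phosphate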
HKDC1 inhibitor: HKDC1 (human) hexokinase inhibition; inhibition, % at 20 µM; actives 0.16% (n = 340,000); recombinant HKDC1, G6PDH/diaphorase resazurin coupled fluorescence;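 active = inhibition above about 35% when tested at 20 µM, limit read from the data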;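 note: plate controls were DMSO wells with enzyme for no effect and DMSO wells lacking enzyme for full effect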
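Test system: HK5 enzyme. Quantity: 5 µg/mL HK5 final. Reagent: glucose and ATP substrates. Schedule: 90 min reaction incubation at room temperature, dark. Technique: resazurin-to-resorufin fluorescence via G6PDH and diaphorase coupling, 525/613 nm. Control set: DMSO wells with and without enzyme mix.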
ABHD5-PLIN5 inh: inhibitors of human ABHD5-perilipin-5 interaction; actives 0.78% (n = 360,000); AID 602281; inhibition, % at 4 µM; Split G. princeps luciferase complementation, luminescence, 4 h;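 active = inhibition above the mean inhibition across every tested compound plus 3 SD, cut at about 22% in these data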;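 note: 0% = DMSO only wells and the 100% control is not disclosed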
Target sequence (Q00G26 whole entry, looked up): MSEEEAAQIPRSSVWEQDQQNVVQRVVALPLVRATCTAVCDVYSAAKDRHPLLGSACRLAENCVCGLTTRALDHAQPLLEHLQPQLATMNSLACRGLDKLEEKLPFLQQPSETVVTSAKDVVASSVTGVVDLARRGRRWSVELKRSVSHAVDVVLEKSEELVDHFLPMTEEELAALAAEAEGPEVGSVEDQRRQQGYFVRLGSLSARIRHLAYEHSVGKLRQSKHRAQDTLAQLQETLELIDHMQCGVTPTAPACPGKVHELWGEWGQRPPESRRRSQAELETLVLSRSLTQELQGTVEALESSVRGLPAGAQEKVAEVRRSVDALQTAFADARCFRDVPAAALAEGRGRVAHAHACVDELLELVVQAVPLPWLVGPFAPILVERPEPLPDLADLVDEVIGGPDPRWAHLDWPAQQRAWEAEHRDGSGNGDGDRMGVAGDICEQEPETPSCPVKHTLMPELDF
Target sequence (Q8WTS1 whole entry, looked up): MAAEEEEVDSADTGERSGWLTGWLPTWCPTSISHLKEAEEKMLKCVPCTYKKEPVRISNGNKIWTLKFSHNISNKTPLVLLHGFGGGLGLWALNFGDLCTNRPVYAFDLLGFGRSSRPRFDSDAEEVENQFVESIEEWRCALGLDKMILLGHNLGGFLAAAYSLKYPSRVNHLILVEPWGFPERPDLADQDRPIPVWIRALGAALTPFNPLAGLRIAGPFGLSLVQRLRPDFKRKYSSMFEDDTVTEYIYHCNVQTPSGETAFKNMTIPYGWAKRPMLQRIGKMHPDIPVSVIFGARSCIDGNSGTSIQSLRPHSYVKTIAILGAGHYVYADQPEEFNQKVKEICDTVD
Granule exo inh: lytic granule exocytosis inhibition. TALL-104 LAMP-1 surface exposure, flow cytometry; cells stimulated with thapsigargin and PMA. inhibition, % at 10 µM. actives 0.66% (n = 360,000). AID 651702;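 active = inhibition above about 55%, limit read from the data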
Exocytosis CP01: blocks lytic granule exocytosis | inhibition, % at 10 µM | TALL-104 cells, LAMP-1 externalization, flow cytometry; stimulated with PMA plus thapsigargin | actives 11% (n = 1,500) | shares compounds with Granule exo inh; in the data active = inhibition above about 60%;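 note: 0% = stimulated vehicle wells and 100% = unstimulated wells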
* marks the source's active call; other numbers are inactive results; · = no result given; ! = a repeat was not active. In the library only some 2.2% were active in any assay of this set; here they are far more common.

SMILES | PfGluPho inh | HKDC1 inhibitor | ABHD5-PLIN5 inh | Granule exo inh | Exocytosis CP01
Cc1ccc(S(=O)(=O)N2CCC(=O)N(C(COCc3ccccc3)Cc3ccccc3)CC2)cc1 (stereo not given) | 10 | -1 | -5 | 90* | -2
COc1ccc(CN(C)C(=O)CCN=C2NS(=O)(=O)c3ccccc32)c(OC)c1 | -4 | -5 | -6 | 5 | ·
O=C(Oc1cccc2c(O)cccc12)c1ccco1 | 23 | 16 | 5 | -28 | ·
COc1ccc(C(=O)Nc2ccccc2NC(=O)c2ccc(OC)cc2)cc1 | 8 | 0 | -1 | -2 | ·
CCOC(=O)Cn1c(=N)n(CCOc2ccc(Br)cc2)c2ccccc21 | 8 | -3 | 6 | 66* | 1
O=c1[nH]c(/C=C/c2ccccc2F)nc2ccccc12 | 10 | 4 | 0 | 32 | ·
COc1ccc(OCC(=O)Nc2ccc3c(c2)nc(CCN2CCC(C)CC2)n3C)cc1 | 15 | -5 | 9 | 20 | ·
Cc1ccc(NNC(N)=S)cc1Cl | 28 | 2 | 0 | 6 | ·
CCN(CC)CCCNC(=S)N1CCN(c2nc(-c3ccccc3)cs2)CC1 | 16 | -4 | 8 | 83* | -3
CCC1CCC(N2CCN(c3ccc([N+](=O)[O-])cc3)CC2)CC1 (stereo not given) | -7 | 0 | -2 | 74* | -10
COc1ccc(NC(=O)c2c(C)nn(Cc3ccccc3)c2C)cc1S(=O)(=O)N(C)C | 6 | -1 | 5 | 71* | -4
O=C(OCC(=O)N(CCc1ccccc1)Cc1ccccc1)c1cccc(S(=O)(=O)N2CCOCC2)c1 | -2 | 1 | 15 | -16 | ·
COc1ccc(OC)c(C2=Nn3c(nnc3C3CCCCC3)SC2)c1 | -6 | 0 | 2 | 73* | -11
COc1ccc(C(=O)N2N=C(c3cccc(NS(C)(=O)=O)c3)CC2c2cccs2)cc1 (stereo not given) | -23 | 2 | -10 | -6 | ·
NC(=O)c1cnccc1C=Cc1ccccc1 | 15 | -10 | 0 | 64* | -12
COc1ccc(CCNCC(O)COc2ccc(OC)cc2C(C)(C)C)cc1 (stereo not given) | 10 | -3 | 5 | 61* | -5
CN(Cc1ccc(F)cc1)S(=O)(=O)c1nnc(NC(=O)c2ccccc2)s1 | 34 | 5 | -2 | 7 | ·
COc1ccc(OC)c(N(CC(=O)NCCSCc2ccco2)S(=O)(=O)c2ccccc2)c1 | 0 | -4 | 0 | 85* | -13
Cc1c(NS(=O)(=O)c2cc(C(=O)N(C)Cc3ccccc3)ccc2Cl)c(=O)n(-c2ccccc2)n1C | 3 | 1 | -1 | 1 | ·
OC(CNCC(c1ccc(Cl)cc1Cl)c1c[nH]c2ccccc12)c1ccccc1 (stereo not given) | 12 | 9 | 5 | 100* | 88*
CCC(C(=O)Nc1ccc(S(=O)(=O)Nc2ncccn2)cc1)c1ccccc1 (stereo not given) | -20 | 4 | -2 | -6 | ·
COc1ccccc1C(=O)Nc1c2c(nn1-c1cccc(C)c1C)CS(=O)(=O)C2 | -9 | -11 | 1 | 71* | -1
O=S(=O)(NCC1(N2CCOCC2)CCCCC1)c1ccc(Cl)cc1C(F)(F)F | 6 | -1 | -7 | -2 | ·
CCOC(=O)C1CCCN(C(=O)c2cc(Nc3ccc(OC)cc3OC)nc3ccccc23)C1 (stereo not given) | 9 | 2 | 9 | -3 | ·
NC(=O)CC(NC(=O)Cc1cccc2ccccc12)c1ccc(N2CCC(Cc3ccccc3)CC2)c([N+](=O)[O-])c1 (stereo not given) | 16 | -1 | -8 | 60* | -10
SMILES | PfGluPho inh | HKDC1 inhibitor | ABHD5-PLIN5 inh | Granule exo inh | Exocytosis CP01
COc1ccc(C(=O)C2CCCN(Cc3cccn3-c3ccc(Cl)cn3)C2)c(OC)c1 (stereo not given) | -5 | -26 | 7 | 68* | -1
Cn1cc([N+](=O)[O-])c(C(=O)Nc2ccc(-c3nc4ccccc4[nH]3)cc2)n1 | 3 | -4 | -3 | 2 | ·
CCN1CCN(CCNC(=O)c2ccc(/C=C3/Sc4ccccc4N(Cc4cccc(Cl)c4)C3=O)cc2)CC1 | -23 | -2 | 22* | 79* | 55
CCCCn1c(N)c(N(CC(C)C)C(=O)COc2cc(C)ccc2Cl)c(=O)[nH]c1=O | 3 | 6 | 5 | -2 | ·
CCCCCCCCC(c1nc2ccccc2[nH]1)N1CCN=C1c1cc2ccccc2[nH]1 (stereo not given) | · | · | 0 | 76* | 45
COc1cc2cc(NC(C)=O)cc(NCc3ccccc3)c2cc1OC | 49 | 14 | -3 | 10 | ·
COc1ccccc1NC(=O)CCc1nnc2ccc(NCc3ccco3)nn12 | -5 | -1 | 9 | -2 | ·
O=C1CN(CC(=O)NC2CCCc3ccccc32)CCN1 (stereo not given) | 3 | 0 | 4 | -5 | ·
O=C(c1ccco1)N1CCN(c2nc3ccccc3n3nnnc23)CC1 | 11 | 6 | 7 | 56* | -4
COc1ccc2sc(N(CCCN(C)C)C(=O)c3ccc(S(=O)(=O)N4CCc5ccccc5C4)cc3)nc2c1 | -16 | 1 | 15 | 76* | 84*
CC(=O)NCCc1nc2ccccc2n1Cc1cc(C)ccc1C | -27 | -4 | -10 | -3 | ·
O=c1oc2ccccc2c2c1nc(C(F)(F)F)n2-c1ccccc1 | -15 | 4 | 6 | 67* | -3
COc1ccc(C(=O)CCN2CCCC(C)C2)cc1 (stereo not given) | 11 | 1 | 5 | 71* | -9
CNS(=O)(=O)c1cccc(C(=O)OCC(=O)Nc2ccc3ccccc3c2)c1 | -7 | -7 | -7 | 0 | ·
c1ccc2nc3c(nc2c1)c1ccccc1n3CCN1CCOCC1 | 33 | -1 | 3 | 4 | ·
CCc1nc2c(OCCn3cccc3)cccn2c1N(C)C(=O)c1ccc(OC)cc1 | · | · | 2 | -5 | ·
O=C(Nc1ccccc1Cl)c1sccc1-c1ccccc1 | -11 | -2 | 2 | 81* | -5
COc1ccc(OC)c(NC(=O)Nc2ccc(O)c3ccccc23)c1 | 39 | 18 | 4 | 82* | -9
CCc1ccc(N(C(=O)c2snc(C(N)=O)c2N)C(C(=O)NC2CCCC2)c2ccncc2)cc1 (stereo not given) | 18 | -3 | -3 | 5 | ·
Cc1ccc(C)c(-n2c(N)c(C(N)=O)sc2=S)c1 | 4 | 0 | 0 | -2 | ·
Cc1ccccc1CN1CCc2cc([N+](=O)[O-])ccc21 | 22 | -1 | 3 | 115* | -1
Cc1ccc(N(C)S(=O)(=O)c2ccc(C)cc2)cc1 | 19 | 10 | -4 | -2 | ·
CCOC(=O)c1oc2nc(CC(C)C)c3c(c2c1N)CCCC3 | 6 | 1 | -2 | 10 | ·
CCOC(=O)C1CCN(C(=O)COC(=O)/C=C/c2cccc(OC)c2OC)CC1 | 10 | -5 | 3 | 10 | ·
N#Cc1cccc(CN2CCCN(Cc3ccc(F)cc3)S2(=O)=O)c1 | 6 | 2 | 7 | 85* | -6
CC(/C=N/NC(=O)c1cc(-c2ccc(C)o2)[nH]n1)=C\c1ccccc1 | 1 | -3 | 2 | 7 | ·
COc1ccc(C(=O)Nc2sc3c(c2C(=O)NCc2ccco2)CCCC3)cc1OC | 10 | 0 | 3 | 56* | 5
COc1ccccc1C(=O)Nc1c(C(=O)N(CCN(C)C)Cc2ccco2)oc2ccccc12 | 10 | 2 | 22* | 66* | 2
